≈ marks a conversion by molar mass, not a printed value.
Columns and labels:
[1] = Solubility was measured in D2O using 1H NMR integration of the C-20 ethyl group against internal standard 1,4-dioxane; assay type: physicochemical
Procedure, shortened: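 Compound equilibrated ≥30 min in D2O containing 1,4-dioxane (0.015 M standardized solution) as internal standard, then filtered. 300-MHz ¹H spectrum; the C-18 methyl triplet at 0.8–0.9 ppm was integrated against the dioxane signal at 3.75 ppm.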

[2] = system: SK-OV-3; experiment: Human tumor cell cytotoxicity assay was performed using MTT (SK-OV3 cell line ); assay type: functional, cell-based
[3] = system: SK-VLB; experiment: Human tumor cell cytotoxicity assay was performed using MTT (SKVLB cell line ); assay type: functional, cell-based
[4] = system: Mus musculus; experiment: Delay in tumor growth in drug treated animals compared to controls at a dose of 100(mg/kg); assay type: functional
Procedure, shortened: (§1)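 Tumor growth delay in nude mice with HT-29 xenografts, N=6. The dose from a single s.c. bolus in tumor-free mice was split into three s.c. portions given over one day. T/C = difference in days for tumors to reach 500% of initial volume, treated versus control.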

[5] = organism: Mus musculus; experiment: Maximally tolerated dose that caused <=30% body weight loss in mice; assay type: functional
Procedure, shortened: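 Highest single s.c. bolus dose in tumor-free nude mice causing ≤30% body weight loss.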

[6] = system: Mus musculus; experiment: Efficacy against HT-29 human colon xenograft infected mice expressed as tumor growth ratio at dose 10.5 mg/Kg; assay type: functional
Procedure, shortened: (§2)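 Female nu/nu mice (18-24 g) carrying subcutaneous HT-29 flank tumors; N=6 per group. Compound given s.c. twice weekly for 5 weeks over a dose range including the highest dose found in naive mice. Caliper tumor volume = length×width²/2. T/B = tumor volume at end of treatment over initial volume. Body weight monitored; mean weight loss per group.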

[7] = system: Mus musculus; experiment: Mean body weight loss for animals in all experimental conditions at dose 9.5 mg/Kg in HT-29 human colon xenograft infected mice; assay type: functional; procedure, shortened: as §2
[8] = system: Mus musculus; experiment: Compound was tested for number of deaths of the animals at a dose of 9.5 mg/Kg in mice; assay type: ADME, organism-based; conditions: in vivo; procedure, shortened: as §2
[9] = system: Mus musculus; experiment: Mean body weight loss for animals in all experimental conditions at dose 11 mg/Kg in HT-29 human colon xenograft infected mice; assay type: functional; procedure, shortened: as §2
[10] = system: Mus musculus; experiment: Mean body weight loss for animals in all experimental conditions at dose 10.5 mg/Kg in HT-29 human colon xenograft infected mice; assay type: functional; procedure, shortened: as §2
[11] = system: Mus musculus; experiment: Compound was tested for number of deaths of the animals at a dose of 10.5 mg/Kg in mice; assay type: ADME, organism-based; conditions: in vivo; procedure, shortened: as §2
[12] = system: Mus musculus; experiment: Efficacy against HT-29 human colon xenograft infected mice expressed as tumor growth ratio at dose 9.5 mg/Kg; assay type: functional; procedure, shortened: as §2
[13] = system: Mus musculus; experiment: Efficacy against HT-29 human colon xenograft infected mice expressed as tumor growth ratio at dose 11 mg/Kg; assay type: functional
Procedure, shortened: (§3)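 Female nu/nu mice (18-24 g) bearing subcutaneous HT-29 flank tumours, N=6 per group. Dosed subcutaneously twice weekly for 5 weeks over a dose range that included the highest dose, which was set in naive mice. Caliper volume = length×width²/2. T/B = group mean tumour volume at end of treatment divided by initial mean volume.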

[14] = system: Mus musculus; experiment: Compound was tested for number of deaths of the animals at a dose of 11 mg/Kg in mice; assay type: ADME, organism-based; conditions: in vivo; procedure, shortened: as §2
[15] = system: HT-29; experiment: Human tumor cell cytotoxicity assay was performed using MTT (HT-29 cell line ); assay type: functional, cell-based
[16] = MDR ratio is defined as the quotient of SKVLB IC50/SKOV3 IC50; assay type: functional
Procedure, shortened: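 Ratio of SKVLB IC50 to SKOV3 IC50, each from the 96 h MTT cytotoxicity assay with a four-parameter logistic fit.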

[17] = system: Mus musculus; experiment: Mean body weight loss for animals in all experimental conditions at dose 8 mg/Kg in HT-29 human colon xenograft infected mice; assay type: functional; procedure, shortened: as §2
[18] = system: Mus musculus; experiment: Compound was tested for number of deaths of the animals at a dose of 14 mg/Kg in mice; assay type: ADME, organism-based; conditions: in vivo; procedure, shortened: as §2
[19] = system: Mus musculus; experiment: Mean body weight loss for animals in all experimental conditions at dose 12 mg/Kg in HT-29 human colon xenograft infected mice; assay type: functional; procedure, shortened: as §2
[20] = system: Mus musculus; experiment: Efficacy against HT-29 human colon xenograft infected mice expressed as tumor growth ratio at dose 14 mg/Kg; assay type: functional; procedure, shortened: as §2
[21] = system: Mus musculus; experiment: Compound was tested for number of deaths of the animals at a dose of 8 mg/Kg in mice; assay type: ADME, organism-based; conditions: in vivo; procedure, shortened: as §2
[22] = system: Mus musculus; experiment: Efficacy against HT-29 human colon xenograft infected mice expressed as tumor growth ratio at dose 12 mg/Kg; assay type: functional; procedure, shortened: as §2
[23] = system: Mus musculus; experiment: Mean body weight loss for animals in all experimental conditions at dose 14 mg/Kg in HT-29 human colon xenograft infected mice; assay type: functional; procedure, shortened: as §2
[24] = system: Mus musculus; experiment: Delay in tumor growth in drug treated animals compared to controls at a dose of 80(mg/kg); assay type: functional; procedure, shortened: as §1
[25] = system: Mus musculus; experiment: Efficacy against HT-29 human colon xenograft infected mice expressed as tumor growth ratio at dose 8 mg/Kg; assay type: functional; procedure, shortened: as §2
[26] = system: Mus musculus; experiment: Compound was tested for number of deaths of the animals at a dose of 12 mg/Kg in mice; assay type: ADME, organism-based; conditions: in vivo; procedure, shortened: as §2
[27] = system: Mus musculus; experiment: Delay in tumor growth in drug treated animals compared to controls at a dose of 48(mg/kg); assay type: functional; procedure, shortened: as §1
[28] = system: Mus musculus; experiment: Compound was tested for number of deaths of the animals at a dose of 5 mg/Kg in mice; assay type: ADME, organism-based; conditions: in vivo; procedure, shortened: as §2
[29] = system: Mus musculus; experiment: Efficacy against HT-29 human colon xenograft infected mice expressed as tumor growth ratio at dose 5 mg/Kg; assay type: functional; procedure, shortened: as §3
[30] = system: Mus musculus; experiment: Mean body weight loss for animals in all experimental conditions at dose 5 mg/Kg in HT-29 human colon xenograft infected mice; assay type: functional
Procedure, shortened: (§4)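 HT-29 subcutaneous xenografts in female nu/nu mice, N=6 per group. Subcutaneous dosing twice weekly for 5 weeks. Body weight was monitored and reported as mean percent loss per group. A loss of 30% or more was considered lethal.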

[31] = system: Mus musculus; experiment: Efficacy against HT-29 human colon xenograft infected mice expressed as tumor growth ratio at dose 9 mg/Kg; assay type: functional; procedure, shortened: as §3
[32] = system: Mus musculus; experiment: Compound was tested for number of deaths of the animals at a dose of 7 mg/Kg in mice; assay type: ADME, organism-based; conditions: in vivo; procedure, shortened: as §2
[33] = system: Mus musculus; experiment: Efficacy against HT-29 human colon xenograft infected mice expressed as tumor growth ratio at dose 7 mg/Kg; assay type: functional; procedure, shortened: as §3
[34] = system: Mus musculus; experiment: Mean body weight loss for animals in all experimental conditions at dose 7 mg/Kg in HT-29 human colon xenograft infected mice; assay type: functional; procedure, shortened: as §4
[35] = system: Mus musculus; experiment: Compound was tested for number of deaths of the animals at a dose of 9 mg/Kg in mice; assay type: ADME, organism-based; conditions: in vivo; procedure, shortened: as §2
[36] = system: Mus musculus; experiment: Mean body weight loss for animals in all experimental conditions at dose 9 mg/Kg in HT-29 human colon xenograft infected mice; assay type: functional; procedure, shortened: as §4
[37] = system: Mus musculus; experiment: Delay in tumor growth in drug treated animals compared to controls at a dose of 54(mg/kg); assay type: functional

CC[C@@]1(O)C(=O)OCc2c1cc1n(c2=O)Cc2c-1nc1cc3c(cc1c2Cn1ccnc1)OCO3
solubility [1]: < 500 µg/mL

CC[C@@]1(O)C(=O)OCc2c1cc1n(c2=O)Cc2c-1nc1cc3c(cc1c2Cn1cc[n+](C)c1)OCO3
IC50 [2]: 110 nM
IC50 [3]: 1000 nM
T/C [4]: 14 days
MTD [5]: 100 mg/kg
Efficacy [6]: 3.84
BW loss [7]: 4%
Deaths [8]: 0
BW loss [9]: 16%
BW loss [10]: 12%
solubility [1]: > 3500 µg/mL
Deaths [11]: 0
Efficacy [12]: 6.74
Efficacy [13]: 2.85
Deaths [14]: 0
IC50 [15]: 75 nM
Ratio [16]: 9

CC[C@@]1(O)C(=O)OCc2c1cc1n(c2=O)Cc2c-1nc1cc3c(cc1c2Cn1cc[n+](C)c1)OCCO3
solubility [1]: 1300 µg/mL

CC[C@@]1(O)C(=O)OCc2c1cc1n(c2=O)Cc2c-1nc1cc3c(cc1c2C[n+]1ccncc1)OCCO3
BW loss [17]: 21%
IC50 [2]: 11 nM
Deaths [18]: 0
IC50 [3]: 870 nM
BW loss [19]: 27%
Efficacy [20]: 0.32
MTD [5]: 100 mg/kg
Deaths [21]: 0
Efficacy [22]: 0.7
BW loss [23]: 13%
T/C [24]: 14 days
solubility [1]: 1400 µg/mL
Efficacy [25]: 2.1
IC50 [15]: 16 nM
Ratio [16]: 80
Deaths [26]: 0

CC[C@@]1(O)C(=O)OCc2c1cc1n(c2=O)Cc2c-1nc1cc3c(cc1c2C[n+]1ccc(CO)cc1)OCCO3
solubility [1]: 1100 µg/mL

CC[C@@]1(O)C(=O)OCc2c1cc1n(c2=O)Cc2c-1nc1cc3c(cc1c2C[n+]1cccc(CO)c1)OCO3
IC50 [2]: 11 nM
IC50 [3]: 23 nM
T/C [4]: 9 days
MTD [5]: >100 mg/kg
solubility [1]: > 4400 µg/mL
IC50 [15]: 13 nM
Ratio [16]: 2

CC[C@@]1(O)C(=O)OCc2c1cc1n(c2=O)Cc2c-1nc1cc3c(cc1c2C[n+]1ccccn1)OCO3
IC50 [2]: 83 nM
IC50 [3]: 130 nM
solubility [1]: > 3100 µg/mL
Ratio [16]: 2

CC[C@@]1(O)C(=O)OCc2c1cc1n(c2=O)Cc2c-1nc1cc3c(cc1c2C[n+]1ccccc1)OCCO3
IC50 [2]: 85 nM
IC50 [3]: 84 nM
solubility [1]: 1800 µg/mL
IC50 [15]: 84 nM
Ratio [16]: 1

COc1cccc2c1C(=O)c1c(O)c3c(c(O)c1C2=O)C[C@@](O)(C(=O)CO)C[C@@H]3O[C@H]1C[C@H](N)[C@H](O)[C@H](C)O1 [DOXORUBICIN]
solubility [1]: > 2000 µg/mL
Ratio [16]: 160

CC[C@@]1(O)C(=O)OCc2c1cc1n(c2=O)Cc2c-1nc1cc3c(cc1c2C[n+]1cccc(CO)c1)OCCO3
solubility [1]: 1200 µg/mL

CC[C@@]1(O)C(=O)OCc2c1cc1n(c2=O)Cc2c-1nc1cc3c(cc1c2C[n+]1ccncc1)OCO3
IC50 [2]: 6 nM
IC50 [3]: 23 nM
MTD [5]: 80 mg/kg
T/C [27]: 11 days
solubility [1]: 1400 µg/mL
IC50 [15]: 46 nM
Ratio [16]: 4

CC[C@@]1(O)C(=O)OCc2c1cc1n(c2=O)Cc2cc3c(CN(C)C)c(O)ccc3nc2-1 [TOPOTECAN]
Deaths [28]: 0
MTD [5]: 54 mg/kg
Efficacy [29]: 8.6
BW loss [30]: 15%
Efficacy [31]: 4.3
Deaths [32]: 0
Efficacy [33]: 7
BW loss [34]: 11%
BW loss [9]: 23%
Deaths [35]: 2
solubility [1]: 2100 µg/mL (≈ 4.98 mM)
BW loss [36]: 17%
Efficacy [13]: 2.9
T/C [37]: 10 days
Deaths [14]: 0

CC[C@@]1(O)C(=O)OCc2c1cc1n(c2=O)Cc2c-1nc1cc3c(cc1c2C[n+]1ccccc1)OCO3
IC50 [2]: 74 nM
IC50 [3]: 72 nM
T/C [4]: 4 days
MTD [5]: >100 mg/kg
solubility [1]: > 4500 µg/mL
IC50 [15]: 70 nM
Ratio [16]: 1

CC[C@@]1(O)C(=O)OCc2c1cc1n(c2=O)Cc2c-1nc1cc3c(cc1c2C[n+]1ccccn1)OCCO3
IC50 [2]: 69 nM
IC50 [3]: 94 nM
solubility [1]: 910 µg/mL
Ratio [16]: 1

CC[C@@]1(O)C(=O)OCc2c1cc1n(c2=O)Cc2c-1nc1cc3c(cc1c2Cn1ccnc1)OCCO3
solubility [1]: < 500 µg/mL
